Measured values taken from ChEMBL document CHEMBL1135330, “Synthesis and evaluation of 4-hydroxyphenylacetic acid amides and 4-hydroxycinnamamides as antioxidants” (Bioorg Med Chem Lett, 2002).

Assays:
Rattus norvegicus [1] = species on record: Rattus norvegicus; experiment: Compound was evaluated for its inhibitory concentration against hydrogen peroxide- induced oxidative neuronal damage in primary cultured rat cortical cells; format: functional, cell-based
Outline: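 Cortical cultures from rat, 12–14 days in vitro, were HBSS-washed and exposed to H2O2 for 5 min, with compound at various concentrations present during the exposure. Cultures were then washed and kept in MEM plus 21 mM glucose at 37 °C, 95% air/5% CO2.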

Rattus norvegicus [2] = species on record: Rattus norvegicus; experiment: Compound was tested for its inhibitory concentration against formation of lipid peroxides in rat brain homogenates by thiobarbituric acid reactive substances (TBARS) assay according to the method of Stocks.; format: functional
Outline: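 Lipid peroxidation was run on rat brain homogenate (pH 7.4) supernatant after 1000 × g for 10 min. It was started with 0.02 mM FeCl2 and 0.25 mM ascorbic acid for 30 min at 37 °C and stopped with perchloric acid. After re-centrifugation, the supernatant was reacted with 0.5% TBA at 80 °C for 1 h, cooled, and read at 532 nm.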

Rattus norvegicus [3] = species on record: Rattus norvegicus; experiment: Compound was evaluated for its inhibitory concentration against X/XO- induced oxidative neuronal damage in primary cultured rat cortical cells; format: functional, cell-based
Outline: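 Primary rat cortical cultures at 12–14 days in vitro were washed with HBSS and exposed for 10 min to xanthine (0.5 mM)/xanthine oxidase (10 mU/mL), with compound at various concentrations present during the insult. They were then washed and kept in MEM plus 21 mM glucose at 37 °C, 5% CO2.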

Rattus norvegicus [4] = species on record: Rattus norvegicus; experiment: Compound was evaluated for its inhibitory concentration against [Fe2+]/AA- induced oxidative neuronal damage in primary cultured rat cortical cells; format: functional, cell-based
Outline: (§1)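 Primary rat cortical cultures at 12–14 days in vitro were HBSS-washed and exposed for 2 h to Fe2+ (100 μM)/ascorbic acid (25 μM), with compound at various concentrations present during the insult. Cultures were then washed and held in MEM plus 21 mM glucose at 37 °C, 5% CO2.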

Rattus norvegicus [5] = species on record: Rattus norvegicus; experiment: Compound was tested for its DPPH radical scavenging activity in rat brain homogenates; format: functional
Rattus norvegicus [6] = species on record: Rattus norvegicus; experiment: Neuroprotective action was estimated in terms of its inhibitory concentration against [Fe2+]/AA- induced toxicity; format: functional; outline: as §1
Rattus norvegicus [7] = species on record: Rattus norvegicus; experiment: Neuroprotective action was estimated in terms of its inhibitory concentration against superoxide and hydroxyl radicals measured by the leakage of cytoplasmic enzyme lactate dehydrogenase (LDH); found highly potent; format: functional
Rattus norvegicus [8] = species on record: Rattus norvegicus; experiment: Neuroprotective action was estimated in terms of its inhibitory concentration against superoxide and hydroxyl radicals measured by the leakage of cytoplasmic enzyme lactate dehydrogenase (LDH).; format: functional

| IC50 (Rattus norvegicus [2]) | IC50 (Rattus norvegicus [5]) | IC50 (Rattus norvegicus [7]) | IC50 (Rattus norvegicus [8]) | SMILES | IC50 (Rattus norvegicus [1]) | IC50 (Rattus norvegicus [3]) | IC50 (Rattus norvegicus [4]) | IC50 (Rattus norvegicus [6]) |
| --- | --- | --- | --- | --- | --- | --- | --- | --- |
| 1.81 µM | 21.3 µM |  |  | Cc1ccc(CCCNC(=O)Cc2cc(O)c(O)c(O)c2)cc1C | 35 µM | 34.8 µM | 26.8 µM |  |
| 24 µM | 182 µM |  |  | CCOc1cc(CC(=O)NCCCc2ccc(C)c(C)c2)ccc1O |  |  |  |  |
| 25.9 µM | 179 µM |  |  | COc1cc(CC(=O)NCCCc2ccc(C)c(C)c2)ccc1O |  |  |  |  |
| 11.8 µM | 50.1 µM |  |  | COc1cc(CC(=O)NCCCc2ccc(C)c(C)c2)cc(OC)c1O |  |  |  |  |
| 32 µM | > 300 µM |  |  | Cc1ccc(CCCNC(=O)Cc2ccc(O)c(Oc3ccccc3)c2)cc1C |  |  |  |  |
| 9.94 µM | 82.2 µM |  |  | COc1cc(/C=C/C(=O)NCCCc2ccc(C)c(C)c2)ccc1O |  |  |  |  |
| 3.41 µM | 89.1 µM |  |  | COc1cc(/C=C/C(=O)NCCCc2ccc(C)c(C)c2)cc(OC)c1O |  |  |  | 5.4 µM |
|  |  |  |  | Cc1c(C)c2c(c(C)c1O)CCC(C)(C(=O)O)O2 (stereo unspecified) [TROLOX] | 330 µM | 202 µM | 431 µM |  |
| 4.68 µM |  |  |  | Cc1c(C)c2c(c(C)c1O)CC[C@@](C)(CCC[C@H](C)CCC[C@H](C)CCCC(C)C)O2 [ALPHA-TOCOPHEROL] |  |  |  |  |
| 19.4 µM | > 300 µM |  |  | Cc1ccc(CCCNC(=O)Cc2ccc(O)c(OC(C)C)c2)cc1C |  |  |  | 34.2 µM |
| 9.28 µM | 162 µM |  |  | CCCCOc1cc(CC(=O)NCCCc2ccc(C)c(C)c2)ccc1O |  |  |  | 4.2 µM |
| 1.11 µM | 34.3 µM |  |  | Cc1ccc(CCCNC(=O)/C=C/c2ccc(O)c(O)c2)cc1C | 5.91 µM | 2.54 µM | 23.7 µM |  |
| 4.03 µM |  |  |  | Cc1cc(C(C)(C)C)c(O)c(C(C)(C)C)c1 [BUTYLATED HYDROXYTOLUENE] |  |  |  |  |
| 2.6 µM | 31 µM | 2.4 µM | 2.4 µM | Cc1ccc(CCCNC(=O)Cc2ccc(O)c(O)c2)cc1C | 6.03 µM | 3.3 µM | 2.4 µM |  |
